The nature of data set [1]: Cytotoxicity against human PM1 cells after 24 hrs by MTT assay. The class given is cell-based. The gist of the method:
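Uninfected PM-1 or TZM-bl cells were exposed to drug and viability measured by MTT dye reduction as a percentage of untreated controls. CC50 was derived by nonlinear regression.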
On the technique in general: Tetrazolium assays rely on reduction of a dye to a coloured formazan, in cell work by metabolically active cells.

The subject of data set [2] is Human immunodeficiency virus 1. Kind of data set: Antiviral activity against HIV-1 Bal infected in human monocyte derived macrophages after 14 days by p24 assay. The conditions noted are these: Human immunodeficiency virus 1, Bal, 336 h.
In data set [3] the test system is Human immunodeficiency virus 1. Nature of the data set: Antiviral activity against HIV-1 Bal infected in human PM1 cells assessed as inhibition of transmission of virus to premissive T cells. The class given is functional, organism-based. The settings on record: Human immunodeficiency virus 1, Bal. An outline of the steps:
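Explants were pretreated with drug for 1 h, then exposed to HIV-1BaL for 2 h with drug present and washed. Cells that migrated out overnight were washed and cocultured with PM-1 cells (4 x 10^4/well) for about 10 days. Transfer was read as p24 by ELISA in coculture supernatant (detection limit 300 pg/ml). Two donors, triplicate.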

Data set [4] deals with Human immunodeficiency virus 1. Nature of the data set: Antiviral activity against HIV-1 subtype CRF01_AE V022822 infected in human MT4 cells assessed as inhibition of viral replication relative to HIV-1 3B. The class given is functional. The gist of the method: (§1)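 MT-4 cells (3 x 10^4/well) infected with site-directed mutants or recombinant clinical isolates (200 TCID50/well) with drug, cultured 3 to 5 days. Viability read by MTT colorimetric antivirogram assay. IC50 by nonlinear regression; fold change = IC50 for the test isolate / IC50 for wild-type HIV-1 IIIB tested in parallel (mean or median).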

For data set [5], the system named is Human immunodeficiency virus 1. Kind of data set: Antiviral activity against HIV-1 Bal infected in human PM1 cells assessed as inhibition of transmission of virus to premissive T cells at 100 nM.
Data set [6] concerns Human immunodeficiency virus 1. Nature of the data set: Antiviral activity against HIV-1 subtype H V022827 harboring NNRTI V179I mutant infected in human MT4 cells assessed as inhibition of viral replication relative to HIV-1 3B. The class given is functional. The gist of the method:
as §1

Data set [7] concerns Human immunodeficiency virus 1. Kind of data set: Antiviral activity against HIV-1 subtype CRF01_AE V022821 infected in human MT4 cells assessed as inhibition of viral replication relative to HIV-1 3B. In kind it is functional. The gist of the method:
(§2)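 Recombinant clinical HIV-1 isolates (200 TCID50/well) were tested in MT-4 cells (3 x 10^4/well) over 3–5 days, with an MTT viability read-out. IC50 was fitted by nonlinear regression. Fold change is the isolate IC50 divided by the HIV-1IIIB IC50, tested in parallel.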

In data set [8] the test system is Human immunodeficiency virus 1. Nature of the data set: Antiviral activity against HIV-1 Bal infected in 1 hr compound pretreated human ectocervical explant tissue assessed as inhibition of viral replication by RT-PCR. The class given is functional, organism-based. An outline of the steps:
(§3)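 Ectocervical explants were pretreated with drug for 1 h, then exposed to HIV-1BaL (two 50% tissue infectious doses, about 10^4 TCID50 on PM-1) for 2 h at 37°C with drug present. Explants were washed and cultured overnight, then cultured separately for 10 days. Tissue was proteinase K-digested and proviral LTR DNA measured by multiplex qPCR against β-actin (10 copies/10^5 cells sensitivity). Two donors, triplicate.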

Data set [9] in a line: Selectivity index, ratio of CC50 for human PM1 cells to IC50 for HIV-1 RF. The class given is functional. An outline of the steps: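 Selectivity index is CC50/IC50, using values determined in the same time period. CC50 was measured by MTT for TZM-bl and PM-1 cells and by trypan blue exclusion after 14 days for macrophages. Both were fitted by nonlinear regression.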
Data set [10] relates to Human immunodeficiency virus 1. Kind of data set: Antiviral activity against HIV-1 subtype C V022816 infected in human MT4 cells assessed as inhibition of viral replication relative to HIV-1 3B. In kind it is functional. An outline of the steps: as §2
In data set [11] the test system is Human immunodeficiency virus 1. Kind of data set: Antiviral activity against HIV-1 Bal infected in 2 hrs 10000 nM compound pretreated human ectocervical explant tissue assessed as prolonged inhibition of viral infection post compound removal measured after 6 days post compound removal. The class given is functional. The gist of the method: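 Ectocervical explants were exposed to drug (0.01–10 µM) for 2 or 24 h at 37°C and washed. They received HIV-1BaL (2 h) on day 0, 2, 4 or 6 after drug removal, with no drug present. Read-outs at 10 days post-exposure: explant p24 ELISA, tissue proviral DNA by qPCR, and p24 in migratory cell–PM-1 cocultures. Three donors (2 h) or two donors (24 h), triplicate.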

Data set [12] concerns Human immunodeficiency virus 1. Kind of data set: Antiviral activity against HIV-1 Bal infected in 1 hr compound pretreated human ectocervical explant tissue assessed as inhibition of viral replication at 0.1 nM by RT-PCR. In kind it is functional, organism-based. The gist of the method:
as §3

Data set [13] has as its system Human immunodeficiency virus 1. Kind of data set: Antiviral activity against HIV-1 subtype CRF01_AE V022820 infected in human MT4 cells assessed as inhibition of viral replication relative to HIV-1 3B. In kind it is functional. The gist of the method: as §1
Data set [14] has as its system Human immunodeficiency virus 1. Kind of data set: Antiviral activity against HIV-1 subtype CRF05_DF V022824 harboring NNRTI V106I mutant infected in human MT4 cells assessed as inhibition of viral replication relative to HIV-1 3B. The class given is functional. An outline of the steps:
as §1

The subject of data set [15] is Human immunodeficiency virus 1. Kind of data set: Antiviral activity against HIV-1 subtype D V022819 infected in human MT4 cells assessed as inhibition of viral replication relative to HIV-1 3B. In kind it is functional. An outline of the steps:
as §1

Data set [16] has as its system Human immunodeficiency virus 1. Nature of the data set: Antiviral activity against HIV-1 SM051 harboring NNTRI 100I and 103N mutant infected in human MT4 cells assessed as inhibition of viral replication relative to HIV-1 3B. The class given is functional. The gist of the method:
as §1

Data set [17] has as its system Human immunodeficiency virus 1. Kind of data set: Antiviral activity against HIV-1 SF162 infected in hu-SCID mouse assessed as protection from viral infection at 22.5 uM. The class given is functional. The conditions noted are these: Human immunodeficiency virus 1, SF162 ISOLATE.
The test system of data set [18] is Human immunodeficiency virus 1. Kind of data set: Antiviral activity against HIV-1 RF infected in human PM1 cells after 7 days by RT assay. The class given is functional, organism-based. The settings on record: Human immunodeficiency virus 1, RF, PM1, 168 h. An outline of the steps: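 PM-1 cells (4 x 10^4/well) were infected with HIV-1BaL or HIV-1RF (200 TCID50/ml) and cultured 7 days with drug. Replication was measured as reverse transcriptase in supernatant versus untreated wells. IC50 was obtained by nonlinear regression.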

For data set [19], the system named is Human immunodeficiency virus 1. Nature of the data set: Antiviral activity against HIV-1 SM026 harboring NNTRI 103N and 181C mutant infected in human MT4 cells assessed as inhibition of viral replication relative to HIV-1 3B. The class given is functional. An outline of the steps:
as §1

The test system of data set [20] is Human immunodeficiency virus 1. Nature of the data set: Antiviral activity against HIV-1 3B infected in human MT4 cells after 3 to 5 days by MTT assay. The settings on record: Human immunodeficiency virus 1, 3B, MT4, 72 to 120 h.
Data set [21] can be described thus: Toxicity against human Ectocervical tissue explants at 0.0001 to 100 uM after 24 hrs by MTT assay. The gist of the method: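 Uninfected ectocervical explants were exposed to drug for 2 or 24 h. Viability was measured by MTT reduction per milligram of tissue relative to unexposed explants, either immediately or after overnight culture. Three or four donors, triplicate.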

The test system of data set [22] is Human immunodeficiency virus 1. Nature of the data set: Antiviral activity against HIV-1 Bal infected in human TZM-bl cells after 24 hrs by luciferase reporter gene assay in presence of 12.5% whole semen. In kind it is functional, organism-based. The settings on record: Human immunodeficiency virus 1, Bal. An outline of the steps: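 HIV-1 BaL (200 TCID50/ml) pretreated with whole semen (12.5% final), then added to overnight-cultured TZM-bl cells (5 x 10^4/well) pretreated 1 h with drug. After 24 h, cells lysed and luciferase read. IC50 versus drug-free control by nonlinear regression; effect of semen tested by ANOVA with Bonferroni and t tests.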
For orientation: A reporter such as luciferase makes a cellular process visible.

Active and inactive are the calls of the source. The calls are words filed in the database; no cut-off is given here.

`Cc1cc(C)c(Nc2ccnc(Nc3ccc(C#N)cc3)n2)c(C)c1` [DAPIVIRINE]: it took 11000 nM to reach half-maximal cytotoxicity in [1] (CC50 at 24 h). In addition, the IC50 (usually the concentration that gives 50% inhibition) in data set [2] is 2.4 nM; in [3], 0.1 nM; in [8] (Human immunodeficiency virus 1, Bal) it was 0.2 nM; in [18] it was 2.4 nM; in data set [20] it was 0.9 nM; in data set [22] it was 1.75 nM. Further, the “Ratio IC50” value in [4] was determined as 0.9; in data set [6] it was 0.9; in [7] it was 1.7; in data set [10], 1.8; in [13] it was 0.9; in data set [14] it was 0.7. Also, the entries for the “Ratio IC50” value in [15], in data set [16] and in data set [19] were 1.5, 2389 and 63, respectively. Also, the inhibition entry in [5] and in [12] was “Active” in each case. Further, the figures for the Activity entry in [8] and in data set [21] were “Dose-dependent effect” and “Non-toxic”, respectively. Besides, the “Selectivity Index” value in data set [9] amounted to 4583. Besides, the “inhibition (INH)” value in data set [11] was 80%. The inhibition in vivo (in general, the drop in the measured response relative to a control, in per cent) at 22.5 µM in data set [17] was 78.6%. Further, the IC90 (usually the concentration needed for an effect of 90%) in [22] turned out to be 16.7 nM.

(Values after ChEMBL document CHEMBL1671644, “Inhibition of human immunodeficiency virus type 1 infection by the candidate microbicide dapivirine, a nonnucleoside reverse transcriptase inhibitor” (Antimicrob Agents Chemother, 2009).)
